The source made the active and inactive calls. The rule behind the calls is not given here.
Legend:
[1] = test system: Rattus norvegicus; experiment: Ability to elicit head twitches in rats a response characteristic of a serotonin mimetic action in the central nervous system was measured after 2 mg/kg of ip administration; assay type: functional; details: route intraperitoneal
Outline: (§1)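 Female Sprague-Dawley rats (150-250 g), compound given ip in 1% methylcellulose vehicle, dose as base weight; quantal scoring of rats showing at least one head twitch during a 2-min observation beginning 30 min after dosing; usually six rats per dose level; vehicle controls run.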

[2] = test system: Rattus norvegicus; experiment: Ability to elicit head twitches in rats a response characteristic of a serotonin mimetic action in the central nervous system was measured after 0.67 mg/kg of ip administration; assay type: functional; details: route intraperitoneal; outline: as §1
[3] = test system: Rattus norvegicus; experiment: Ability to elicit head twitches in rats a response characteristic of a serotonin mimetic action in the central nervous system after 6 mg/kg of ip administration; assay type: functional; details: route intraperitoneal; outline: as §1
[4] = test system: Rattus norvegicus; experiment: Serotonin neuronal reuptake blocking activity was determined by the antagonism of the head twitch response induced in rats with p-chloromethamphetamine (PCMA) after 6 mg/kg of ip administration; assay type: functional; details: route intraperitoneal
Outline: (§2)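 Female Sprague-Dawley rats (150-250 g) dosed ip with compound (1% methylcellulose vehicle, dose as base weight), then p-chloromethamphetamine 6.0 mg/kg ip 1 h later; head twitches observed 30 min after PCMA; scored as rats not twitching; usually six rats per dose; ED50 = dose antagonizing PCMA head twitch in 50% of animals, with 95% confidence limits.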

[5] = test system: Rattus norvegicus; experiment: Serotonin neuronal reuptake blocking activity was determined by the antagonism of the head twitch response induced by treatment of rats with p-chloromethamphetamine (PCMA) after 2 mg/kg of ip administration; assay type: functional; details: route intraperitoneal; outline: as §2
[6] = test system: Rattus norvegicus; experiment: Serotonin neuronal reuptake blocking activity was determined by the antagonism of the head twitch response induced by treatment of rats with p-chloromethamphetamine (PCMA) after 0.67 mg/kg of ip administration; assay type: functional; details: route intraperitoneal; outline: as §2
[7] = target: T1, Serotonin (5-HT) receptor (Rattus norvegicus) (UniProt P35563+P35365+P32305+P31388+Q9JJ16+P28564+P30994+Q62758+P08909+P14842+P30940+P35364+P19327+P28565); experiment: (§3) Ability to elicit head twitches in rats (a serotonin mimetic response); assay type: functional; design: concentration or dose not given beside the values; outline: as §1
[8] = target: T1, Serotonin (5-HT) receptor (Rattus norvegicus); experiment: as §3; assay type: functional; design: concentration or dose not given beside the values; outline: as §1; remark: listed apart in the source
[9] = target: T1, Serotonin (5-HT) receptor (Rattus norvegicus); experiment: as §3; assay type: functional; design: concentration or dose not given beside the values; outline: as §1; remark: listed apart in the source
[10] = target: Sodium-dependent serotonin transporter (Rattus norvegicus) (UniProt P31652); experiment: Serotonin neuronal reuptake blocking activity was determined by the antagonism of the head twitch response induced in rats; assay type: functional; design: concentration or dose not given beside the values; outline: as §2
[11] = target: Sodium-dependent serotonin transporter (Rattus norvegicus) (UniProt P31652); experiment: (§4) Serotonin neuronal reuptake blocking activity was determined by the antagonism of the head twitch response induced by treatment of rats; assay type: functional; design: concentration or dose not given beside the values; outline: as §2
[12] = target: Sodium-dependent serotonin transporter (Rattus norvegicus) (UniProt P31652); experiment: as §4; assay type: functional; design: concentration or dose not given beside the values; outline: as §2; remark: listed apart in the source
[13] = test system: Rattus norvegicus; experiment: Ability to elicit head twitches in rats a response characteristic of a serotonin mimetic action in the central nervous system after 40 mg/kg of ip administration; Animals succumbed; assay type: functional, organism-based; design: dose 40 mg/kg; outline: as §1
[14] = test system: Rattus norvegicus; experiment: Serotonin neuronal reuptake blocking activity was determined by the antagonism of the head twitch response induced in rats with p-chloromethamphetamine (PCMA) after 40 mg/kg of ip administration; Animals succumbed; assay type: functional, organism-based; design: dose 40 mg/kg; outline: as §2
[15] = test system: Rattus norvegicus; experiment: Ability to elicit head twitches in rats a response characteristic of a serotonin mimetic action in the central nervous system was measured after 1.0 mg/kg of ip administration; assay type: functional; details: route intraperitoneal; outline: as §1
[16] = test system: Rattus norvegicus; experiment: Ability to elicit head twitches in rats a response characteristic of a serotonin mimetic action in the central nervous system was measured after 3 mg/kg of ip administration; assay type: functional; details: route intraperitoneal; outline: as §1
[17] = test system: Rattus norvegicus; experiment: Ability to elicit head twitches in rats a response characteristic of a serotonin mimetic action in the central nervous system after 9 mg/kg of ip administration; assay type: functional; details: route intraperitoneal; outline: as §1
[18] = test system: Rattus norvegicus; experiment: Serotonin neuronal reuptake blocking activity was determined by the antagonism of the head twitch response induced in rats with p-chloromethamphetamine (PCMA) after 9 mg/kg of ip administration; assay type: functional; details: route intraperitoneal; outline: as §2
[19] = test system: Rattus norvegicus; experiment: Serotonin neuronal reuptake blocking activity was determined by the antagonism of the head twitch response induced by treatment of rats with p-chloromethamphetamine (PCMA) after 3 mg/kg of ip administration; assay type: functional; details: route intraperitoneal; outline: as §2
[20] = test system: Rattus norvegicus; experiment: Serotonin neuronal reuptake blocking activity was determined by the antagonism of the head twitch response induced by treatment of rats with p-chloromethamphetamine (PCMA) after 1.0 mg/kg of ip administration; assay type: functional; details: route intraperitoneal; outline: as §2
[21] = test system: Rattus norvegicus; experiment: Ability to elicit head twitches in rats a response characteristic of a serotonin mimetic action in the central nervous system was measured after 1 mg/kg of ip administration; assay type: functional; details: route intraperitoneal; outline: as §1
[22] = test system: Rattus norvegicus; experiment: Serotonin neuronal reuptake blocking activity was determined by the antagonism of the head twitch response induced by treatment of rats with p-chloromethamphetamine (PCMA) after 1 mg/kg of ip administration; assay type: functional; details: route intraperitoneal; outline: as §2
[23] = organism: Rattus norvegicus; experiment: ED50 value expresses the inhibition of serotonin reuptake in rat.; assay type: functional; outline: as §2

Sequence of Sodium-dependent serotonin transporter (Rattus norvegicus) (P31652 whole entry): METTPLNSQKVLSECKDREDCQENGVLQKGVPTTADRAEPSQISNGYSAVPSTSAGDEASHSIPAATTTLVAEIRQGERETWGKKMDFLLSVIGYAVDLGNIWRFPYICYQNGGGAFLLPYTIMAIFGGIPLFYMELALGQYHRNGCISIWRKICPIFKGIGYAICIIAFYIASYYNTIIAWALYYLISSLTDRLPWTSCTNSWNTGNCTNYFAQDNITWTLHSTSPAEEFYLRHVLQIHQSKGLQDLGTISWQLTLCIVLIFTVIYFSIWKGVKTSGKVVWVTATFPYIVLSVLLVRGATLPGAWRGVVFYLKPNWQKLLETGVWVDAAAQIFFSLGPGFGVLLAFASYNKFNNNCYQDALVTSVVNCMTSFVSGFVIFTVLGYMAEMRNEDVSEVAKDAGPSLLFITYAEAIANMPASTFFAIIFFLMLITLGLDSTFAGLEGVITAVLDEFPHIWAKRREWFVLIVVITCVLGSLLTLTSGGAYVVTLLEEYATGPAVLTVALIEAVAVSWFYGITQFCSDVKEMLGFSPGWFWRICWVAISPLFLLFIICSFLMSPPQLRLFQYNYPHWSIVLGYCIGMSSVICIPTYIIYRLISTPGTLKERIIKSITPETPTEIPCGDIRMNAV

SMILES	Activity [7]	Activity [8]	Activity [9]	PCMA antagonism [10]	PCMA antagonism [11]	PCMA antagonism [12]	further results
COc1ccc2ncc(N3CCNCC3)nc2c1							Activity [1]: 5; Activity [2]: 1; Activity [3]: 6
Brc1ccc2nc(N3CCNCC3)cnc2c1.Cl							Activity [1]: 4; Activity [2]: 0; Activity [3]: 2; PCMA antagonism [4]: 2; PCMA antagonism [5]: 3; PCMA antagonism [6]: 2
Clc1cc2ncc(N3CCNCC3)nc2cc1Cl	2	0	1	3	4	1	
Fc1cccc2ncc(N3CCNCC3)nc12	6	1			1	0	Activity [13]: Active; PCMA antagonism [14]: Active
CN1CCN(c2nc3ccccc3nc2O)CC1	0	0	6	0	0	1	
CS(=O)(=O)c1ccc2nc(N3CCNCC3)cnc2c1							Activity [1]: 1; Activity [2]: 0; Activity [3]: 2; PCMA antagonism [4]: 0; PCMA antagonism [5]: 0; PCMA antagonism [6]: 2
Clc1ccc2nc(N3CCNCC3)c(Sc3ccccc3)nc2c1	1	1	0	1	2	1	
[O-][n+]1cc(N2CCNCC2)nc2ccccc21	6	6					
Clc1ccc2ncc(N3CCNCC3)nc2c1							Activity [15]: 0; Activity [16]: 1; Activity [17]: 3; PCMA antagonism [18]: 5; PCMA antagonism [19]: 3; PCMA antagonism [20]: 1
Cn1c(=O)c(N2CCNCC2)nc2ccccc21							Activity [15]: 1; Activity [16]: 3; Activity [17]: 5; PCMA antagonism [18]: 0; PCMA antagonism [19]: 2; PCMA antagonism [20]: 1
Oc1ccc2nc(N3CCNCC3)cnc2c1	0	0	1	2	0		
Cc1cccc2nc(N3CCNCC3)cnc12.Cl							Activity [16]: 4; Activity [21]: 0; Activity [17]: 5; PCMA antagonism [18]: 1; PCMA antagonism [19]: 1; PCMA antagonism [22]: 0
O=[N+]([O-])c1ccc2nc(N3CCNCC3)cnc2c1	2	4	2	5	6	5	
CN(C)CCn1c(=O)c(N2CCNCC2)nc2ccccc21	0	1	1	0	0	2	
CC(=O)N1CCN(c2cnc3cc(Cl)ccc3n2)CC1	2	2	1	0	1	0	
COc1ccc2nc(N3CCNCC3)cnc2c1	1	1			5	3	Activity [13]: Active
CN1CCN(c2nc3ccc(S(N)(=O)=O)cc3nc2Cl)CC1	1	3	4	2	2	2	
Fc1ccc2nc(N3CCNCC3)cnc2c1				4	2	2	Activity [1]: 4; Activity [2]: 4; Activity [3]: 5
COc1cccc2nc(N3CCNCC3)cnc12	2	1	3	2	1	0	
Nc1nc2ccccc2nc1N1CCNCC1	3	2	6	0	1	1	
Oc1nc2ccccc2nc1N1CCNCC1	6	2	0	1			
Cl.Clc1ccc2nc(N3CCNCC3)cnc2c1	0	1	2	6	6	4	ED50 ([23]; Rattus norvegicus): 0.5 mg/kg
O=C1CN(c2cnc3ccccc3n2)CCN1	0	0	3				
Fc1cccc2nc(N3CCNCC3)cnc12	6	6					
c1ccc2nc(N3CCNCC3)cnc2c1	12	9			2	2	Activity [13]: Active; PCMA antagonism [14]: Active
CN1CCN(c2cnc3cc(Cl)ccc3n2)CC1.Cl							Activity [15]: 0; Activity [16]: 1; Activity [17]: 1; PCMA antagonism [18]: 4; PCMA antagonism [19]: 2; PCMA antagonism [22]: 2
CN(C)CCCN1c2ccccc2CCc2ccc(Cl)cc21 [CLOMIPRAMINE]							ED50 [23]: 2 mg/kg
Cl.ON1CCN(c2cnc3ccccc3n2)CC1							Activity [16]: 2; Activity [21]: 2; Activity [17]: 4
O=C(O)C1CN(c2cnc3ccccc3n2)CCN1 (centres undefined)	1	2	0	0	0	0	

Reference: ChEMBL document CHEMBL1121884, “Piperazinylquinoxalines with central serotoninmimetic activity” (1981)
